Screening data (PubChem)
697 NFkB inh – inhibitors of the PMA/ionomycin-induced NF-kB reporter in 697 B cells | AID 435022 | actives 0.33% (n = 330,000) | 697 B-cell NF-kB luciferase reporter, 16 h | inhibition, % at 4 µM; in the data active = inhibition above about 35%
APP 5UTR inh – APP translation inhibition; SH-SY5Y APP 5'UTR-luciferase reporter, luminescence; inhibition, % at 2 µM; actives 0.82% (n = 190,000); AID 1285;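 active = inhibition above a set limit, derived from the sample mean plus 3 SD, cut at about 45% in these data; inconclusive = one replicate passes the limit while the other fails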
Hep lipid drop – modulators of hepatic lipid droplet formation; actives 0.4% (n = 240,000); AML12 mouse hepatocytes, oleate lipid droplets, BODIPY imaging; inhibition, % at 6.5 µM;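 active = lipid droplet intensity inhibited by at least 50%, with more than 500 cells counted; inconclusive = wells with under 300 cells, treated as cytotoxic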
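material = mouse AML12 hepatocyte cell line, fixed after treatment | also added = 100 µM oleic acid challenge | doses = compound at 6.5 µM only | schedule = overnight exposure | technique = Image-based BODIPY and DAPI two-channel analysis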
Jurkat NFkB inh – inhibitors of the PMA/ionomycin-induced NF-kB reporter in Jurkat cells | PMA/ionomycin-induced NF-kB luciferase reporter, luminescence | inhibition, % at 4 µM | actives 0.53% (n = 330,000); in the data active = inhibition above about 50%
aSyn UTR inh – 5' untranslated region of α-synuclein, MLPCN primary screen; alpha-synuclein 5'UTR reporter, inhibitor activity; inhibition, % (tested at 7.5 µM); actives 0.82% (n = 300,000); AID 1813; in the data active = inhibition above about 60%; inconclusive = no clear call, values can overlap the other calls;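 note: H4 neuroglioblastoma cells stably carrying SNCA 5'UTR luciferase fusion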
H9c2 TAG inh – reduces triacylglycerol accumulation in H9c2 cells | Nile Red lipid (TAG) fluorescence; cells loaded with 200 µM oleic acid | actives 0.66% (n = 230,000) | AID 651582 | inhibition, % at 12.5 µM;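 active = pattern-corrected inhibition of lipid staining of at least 50% with the nuclear-stain viability signal not falling by more than 50%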
Jurkat NFkB conf – inhibitors of the PMA/ionomycin-induced NF-kB reporter in Jurkat cells, retest. inhibition, % at 4 µM. Jurkat NF-kB luciferase, 16 h. actives 27% (n = 2,700). shares compounds with Jurkat NFkB inh;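 active = inhibition reaching about 45% at 4 µM in either replicate, limit read from the data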
697 NFkB conf – lowers PMA/ionomycin-induced NF-kB signal in 697 B cells. inhibition, % at 4 µM. actives 35% (n = 2,000). shares compounds with 697 NFkB inh. 697 B-cell NF-kB luciferase, 16 h; in the data active = inhibition mostly above about 28%, no sharp cut-off; inactive = mostly below about 22%
H9c2 TAG conf – confirmation of triacylglycerol accumulation inhibitors; actives 71% (n = 990); shares compounds with H9c2 TAG inh; inhibition, % at 12.5 µM; H9c2 lipid accumulation, Nile Red fluorescence; cells loaded with 200 µM oleic acid;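 active = mean inhibition across replicates of 40% or more; inactive = mean inhibition below 40%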
Each line names hits and unclear results; the compound was inactive in the other large screens (follow-up assays come after a bar, where shown). An excerpt weighted towards active compounds, which were near 1.9% of everything screened.

Cc1ccc(/C=N/NC(=O)c2c(C)nc3ccc(Br)cn23)cc1	Jurkat NFkB inh 50, aSyn UTR inh 80, H9c2 TAG inh 56 (no result: APP 5UTR inh) | Jurkat NFkB conf 53 | H9c2 TAG conf 58
CC1(C)Cc2nc3oc4c(=O)n(CC(=O)Nc5ccccc5)cnc4c3cc2CO1	none (no result: H9c2 TAG inh)
COCCCNC(=O)C(=O)Nc1ccc2c(c1)N(S(=O)(=O)c1cccs1)CCC2	Jurkat NFkB inh 62, aSyn UTR inh inconclusive, H9c2 TAG inh 54 (no result: APP 5UTR inh, Hep lipid drop) | Jurkat NFkB conf 57 | H9c2 TAG conf 61
O=C(c1cc2cc3ccc(Cl)cc3nc2o1)N1CCCCCC1	none (no result: APP 5UTR inh, H9c2 TAG inh) | Jurkat NFkB conf inactive
C[C@H]1CN([C@@H](C)CO)C(=O)c2cc(C#CC3(O)CCCC3)cnc2O[C@H]1CN(C)C(=O)C1CC1	none (no result: 697 NFkB inh, APP 5UTR inh, Hep lipid drop, Jurkat NFkB inh, aSyn UTR inh)
O=C(c1cc2c(ccc3ccccc32)o1)N1CCCCC1	none (no result: APP 5UTR inh) | Jurkat NFkB conf inactive
CSc1ccc(S(=O)(=O)NC2CC2)cc1	none (no result: APP 5UTR inh, H9c2 TAG inh)
COc1cc(C2C(C#N)=C(N)Oc3cc4c(cc32)OCO4)cc(OC)c1OC (stereo unspecified)	APP 5UTR inh 93, Hep lipid drop inconclusive, Jurkat NFkB inh 77, aSyn UTR inh 111, H9c2 TAG inh 51 | Jurkat NFkB conf inactive | H9c2 TAG conf 71
COc1cc(OC)c(C(=O)Nc2ccc(C(=O)c3ccccc3)cc2)cc1OC	none (no result: APP 5UTR inh)
CCc1ccc(/C=N/NC(=O)c2cc(C3CC3)nc3ccc(Br)cc23)s1	APP 5UTR inh 72, Jurkat NFkB inh 56, H9c2 TAG inh 60 | Jurkat NFkB conf inactive | H9c2 TAG conf 40
CCc1ccc(CN(C)CC(=O)Nc2ccc(S(=O)(=O)N3CCOCC3)cc2)cc1	none (no result: APP 5UTR inh, Hep lipid drop, aSyn UTR inh)
CCOc1ccc(S(=O)(=O)NCc2ccccn2)cc1NC(=O)c1ccccc1	Jurkat NFkB inh 53, H9c2 TAG inh 58 (no result: APP 5UTR inh, Hep lipid drop) | Jurkat NFkB conf 46 | H9c2 TAG conf 78
CCOC(=O)c1cc(CC)sc1NC(=O)c1cc([N+](=O)[O-])ccc1N1CCOCC1	Jurkat NFkB inh 59, H9c2 TAG inh 91 (no result: Hep lipid drop) | Jurkat NFkB conf inactive | H9c2 TAG conf 60
Cc1ccc(NC(=O)c2cc(NC(=O)C3CC=CCC3C(=O)O)ccc2N2CCOCC2)cc1Cl (stereo unspecified)	none
Cc1ccc(C(=O)c2sc3nsc(C)c3c2N)cc1	none | Jurkat NFkB conf inactive
COc1cc(Cn2c(-c3nonc3N)nc3ccccc32)ccc1C	APP 5UTR inh 90, Jurkat NFkB inh 62, aSyn UTR inh 96, H9c2 TAG inh 66 | Jurkat NFkB conf inactive | H9c2 TAG conf 62
O=c1cc(-c2ccccc2)[nH]c2ccccc12	APP 5UTR inh 94, Jurkat NFkB inh 55, aSyn UTR inh 68, H9c2 TAG inh 66 (no result: Hep lipid drop) | Jurkat NFkB conf inactive | H9c2 TAG conf 49
Cc1ccccc1NS(=O)(=O)c1ccc(N2CCCC2=O)cc1	APP 5UTR inh 74, Jurkat NFkB inh 54, H9c2 TAG inh 58 (no result: Hep lipid drop) | Jurkat NFkB conf inactive | H9c2 TAG conf inactive
CC1Cc2ccccc2N1C(=O)/C=C/c1cccc(F)c1 (stereo unspecified)	none | Jurkat NFkB conf inactive
CC(=O)NC(c1cccc(F)c1)c1nc(-c2cccc(C(F)(F)F)c2)cs1 (stereo unspecified)	none (no result: 697 NFkB inh, APP 5UTR inh, Hep lipid drop, Jurkat NFkB inh, aSyn UTR inh)
O=C(Nc1ccncc1)C1CCCN(S(=O)(=O)c2cccc3cccnc23)C1 (stereo unspecified)	APP 5UTR inh 76, Jurkat NFkB inh 63, H9c2 TAG inh 60 | Jurkat NFkB conf inactive | H9c2 TAG conf 41
Cc1ccc(CN(C)CC(=O)Nc2ccc3c(c2)CCC3)cc1	none
CCCCOc1ccccc1NC(=O)Cn1c(-c2nonc2N)nc2ccccc21	697 NFkB inh 35, APP 5UTR inh 90, Jurkat NFkB inh 59, aSyn UTR inh 124, H9c2 TAG inh 73 | Jurkat NFkB conf inactive | 697 NFkB conf inactive | H9c2 TAG conf 64
Cn1c(/C=C/c2ccccc2[N+](=O)[O-])nc2ccccc2c1=O	none (no result: APP 5UTR inh, H9c2 TAG inh)
O=C(Nc1nc2ccccc2[nH]1)c1ccc(F)cc1	none (no result: Hep lipid drop, H9c2 TAG inh) | Jurkat NFkB conf inactive
COc1ccc(OC)c(NS(=O)(=O)c2ccc(N3CCCC3=O)cc2)c1	APP 5UTR inh 96, Jurkat NFkB inh 55, aSyn UTR inh 111, H9c2 TAG inh 57 (no result: Hep lipid drop) | Jurkat NFkB conf 55 | H9c2 TAG conf 42
Cc1c(C(=O)OCC(C)C)[nH]c2c1C(=O)CC(c1cccs1)C2 (stereo unspecified)	APP 5UTR inh 59, Jurkat NFkB inh 51, H9c2 TAG inh 64 | Jurkat NFkB conf inactive | H9c2 TAG conf 50
CCOCCOC(=O)c1[nH]c2c(c1C)C(=O)CC(c1cccs1)C2 (stereo unspecified)	APP 5UTR inh 93, Hep lipid drop inconclusive, Jurkat NFkB inh 75, aSyn UTR inh 85, H9c2 TAG inh 53 | Jurkat NFkB conf inactive | H9c2 TAG conf 50
COc1ccc(Br)c(C(=O)Nc2nc3ccccc3[nH]2)c1	none (no result: APP 5UTR inh, H9c2 TAG inh)
COc1ccc(C(=O)Nc2ccc(Cl)cc2C(=O)NCc2ccco2)cc1	Jurkat NFkB inh 52, H9c2 TAG inh 61 | Jurkat NFkB conf inactive | H9c2 TAG conf 73
CC(C)c1ccc(C2C3=C(COC3=O)Nc3cc4c(cc32)OCO4)cc1 (stereo unspecified)	APP 5UTR inh 95, Hep lipid drop inconclusive, Jurkat NFkB inh 70, aSyn UTR inh 123, H9c2 TAG inh 54 | Jurkat NFkB conf inactive | H9c2 TAG conf inactive
CCCCOc1ccccc1C1CC(=O)NC2=C1C(=O)CCC2 (stereo unspecified)	APP 5UTR inh 88, Jurkat NFkB inh 62, aSyn UTR inh 94, H9c2 TAG inh 71 (no result: Hep lipid drop) | Jurkat NFkB conf 50 | H9c2 TAG conf 66
Cc1ccsc1C(=O)Nc1nc2ccccc2[nH]1	none (no result: APP 5UTR inh) | Jurkat NFkB conf inactive
Cc1cc(C)cc(C(=O)Nc2nc3ccccc3[nH]2)c1	none (no result: APP 5UTR inh, H9c2 TAG inh)
COc1ccc([C@H]2CC(=O)C=C(c3ccc(OC)cc3OC)C2)cc1	Jurkat NFkB inh 58, H9c2 TAG inh 52 (no result: APP 5UTR inh, Hep lipid drop, aSyn UTR inh) | Jurkat NFkB conf 48 | H9c2 TAG conf 81
CC(C)N1CC2(CC(c3ccccc3F)=NO2)CN1C(=O)c1ccco1 (stereo unspecified)	none (no result: 697 NFkB inh, APP 5UTR inh, Hep lipid drop, Jurkat NFkB inh, aSyn UTR inh)
CN(C)CCNC(=O)C(=O)Nc1ccc2c(c1)N(S(=O)(=O)c1cccs1)CCC2	Jurkat NFkB inh 65, H9c2 TAG inh 54 (no result: APP 5UTR inh, Hep lipid drop) | Jurkat NFkB conf inactive | H9c2 TAG conf 54
